Experimental data from ChEMBL document CHEMBL6127151, “Cyclic Peptide C5aR1 Antagonist Design Using Solution Conformational Analysis Derived from Residual Dipolar Couplings” (ACS Med Chem Lett, 2024).

Assays:
[1] = biological target: T1, C5a anaphylatoxin chemotactic receptor 1 (Homo sapiens) (UniProt P21730); experiment: Binding affinity to C5aR1 receptor (unknown origin) assessed as binding constant; details: time 10.0 min
T1 sequence (whole entry): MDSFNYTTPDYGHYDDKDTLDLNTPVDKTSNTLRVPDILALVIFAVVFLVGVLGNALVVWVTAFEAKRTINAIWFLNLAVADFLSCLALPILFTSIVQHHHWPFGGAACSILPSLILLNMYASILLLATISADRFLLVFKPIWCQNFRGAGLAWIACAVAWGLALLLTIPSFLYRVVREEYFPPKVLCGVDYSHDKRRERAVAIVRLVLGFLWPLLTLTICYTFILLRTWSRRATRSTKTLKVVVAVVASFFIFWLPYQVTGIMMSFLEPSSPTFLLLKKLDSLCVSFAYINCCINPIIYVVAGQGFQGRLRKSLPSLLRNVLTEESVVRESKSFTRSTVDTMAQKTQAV

[2] = Passive permeability across apical to basolateral side in dog RRCK cells incubated for 30 mins; format: ADME, cell-based, Canis lupus familiaris, MDCKII-LE; details: MDCK, read-out: permeability
Procedure, shortened: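 Passive absorptive permeability was measured from the apical to the basolateral side in RRCK cells after a 30 min preincubation. Values are reported as the mean, in 10–6 cm/s.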

| SMILES | Papp A→B at 0.5 h [2] | Kb ([1]; filed as antagonist) | Kb [1] |
| --- | --- | --- | --- |
| C[C@@H](Cc1ccccc1)C(=O)N[C@H]1CCN(C)C(=O)C[C@H](Cc2ccccc2)NC(=O)[C@H](Cc2ccc(F)cc2)N(C)C(=O)[C@@H](CC2CCCCC2)NC(=O)[C@@H]2CCCN2C1=O | 2.1 ×10⁻⁶ cm/s | 127 nM |  |
| CCN1CC[C@H](NC(=O)c2ccnn2-c2ccccc2)C(=O)N[C@@H]([C@@H](C)O)C(=O)N[C@@H](CC(C)C)C(=O)N[C@@H](Cc2ccc(F)cc2)C(=O)N[C@@H](Cc2ccccc2)CC1=O | 0.4 ×10⁻⁶ cm/s | 54 nM |  |
| C[C@@H](Cc1ccccc1)C(=O)N[C@@H]1C(=O)N2CCC[C@H]2C(=O)N[C@H](CC2CCCCC2)C(=O)N[C@@H](Cc2ccc(F)cc2)C(=O)N[C@@H](Cc2ccccc2)C(=O)N2CCC1CC2 | 6.5 ×10⁻⁶ cm/s | 82.8 nM |  |
| CCCC[C@@H]1NC(=O)[C@H](Cc2ccc(F)cc2)N(C)C(=O)[C@@H](CC2CCCCC2)NC(=O)[C@@H]2CCCN2C(=O)[C@@H](NC(=O)[C@@H](C)Cc2ccccc2)CCCN(C)C1=O | 2.6 ×10⁻⁶ cm/s |  | > 10000 nM |
| CCCC[C@@H]1NC(=O)[C@H](Cc2ccc(F)cc2)NC(=O)[C@@H](CC2CCCCC2)N(C)C(=O)[C@@H]2CCCN2C(=O)[C@@H](NC(=O)[C@@H](C)Cc2ccccc2)CCCN(C)C1=O | 4.4 ×10⁻⁶ cm/s |  | > 10000 nM |
| C[C@@H](Cc1ccccc1)C(=O)N[C@H]1CC[C@H]2CCCN2C(=O)[C@H](Cc2ccccc2)NC(=O)[C@H](Cc2ccc(F)cc2)NC(=O)[C@@H](CC2CCCCC2)NC(=O)[C@@H]2CCCN2C1=O | 3.4 ×10⁻⁶ cm/s | 46.5 nM |  |
| CCCC[C@H]1C(=O)N(C)CCC[C@H](NC(=O)[C@@H](C)Cc2ccccc2)C(=O)N2CCC[C@H]2C(=O)N[C@H](CC2CCCCC2)C(=O)N[C@@H](Cc2ccc(F)cc2)C(=O)N1C | 4.2 ×10⁻⁶ cm/s |  | > 9500 nM |

Second part, led by results:

| Papp A→B at 0.5 h [2] | SMILES | Kb ([1]; filed as antagonist) | Kb [1] |
| --- | --- | --- | --- |
| 2.6 ×10⁻⁶ cm/s | C[C@@H](Cc1ccccc1)C(=O)N[C@H]1CCCN(C)C(=O)[C@H](Cc2ccccc2)NC(=O)[C@H](Cc2ccc(F)cc2)NC(=O)[C@@H](CC2CCCCC2)NC(=O)[C@@H]2CCCN2C1=O | 36.3 nM |  |
| 5.5 ×10⁻⁶ cm/s | C[C@@H](Cc1ccccc1)C(=O)N[C@H]1CCCN(C)C(=O)[C@H](Cc2ccccc2)NC(=O)[C@H](Cc2ccc(F)cc2)NC(=O)[C@@H](CC2CCCCC2)NC(=O)[C@H]([C@@H](C)O)NC1=O | 38.9 nM |  |
| 11.1 ×10⁻⁶ cm/s | C[C@@H](Cc1ccccc1)C(=O)N[C@H]1CCCN(C)C(=O)[C@H](Cc2ccccc2)NC(=O)[C@H](Cc2ccc(F)cc2)NC(=O)[C@@H](CC2CCCCC2)NC(=O)[C@@H]2CCN2C1=O | 57.5 nM |  |
| 5 ×10⁻⁶ cm/s | C[C@@H](Cc1ccccc1)C(=O)N[C@H]1CCN(C)C(=O)C[C@H](Cc2ccccc2)NC(=O)[C@H](Cc2ccc(F)cc2)NC(=O)[C@@H](CC2CCCCC2)NC(=O)[C@@H]2CCCN2C1=O | 5.52 nM |  |
